Data: ChEMBL document CHEMBL3243962, “Antileukemic activity of derivatives of 1,2-dimethyl-3,4-bis(hydroxymethyl)-5-phenylpyrrole bis(N-methylcarbamate)” (J Med Chem, 1979)
Calls of active or inactive are those of the source.

Assays:
Salmonella typhimurium = experiment: Antimicrobial activity against Salmonella typhimurium ATCC 14028 at 1 mg after 24 hrs by disk sensitivity assay; format: functional, organism-based; details: Salmonella enterica subsp. enterica serovar Typhimurium
Method in brief: (§1)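 Bacteria grown 24 h in trypticase soy broth; 1 mL used to seed a lawn on trypticase soy agar. Sterile 6 mm paper disks carrying 1 mg test compound placed on agar, incubated 24 h at 37 °C, then zone of inhibition around each disk measured.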

Serratia marcescens = experiment: Antimicrobial activity against Serratia marcescens ATCC 8100 at 1 mg after 24 hrs by disk sensitivity assay; format: functional, organism-based; method in brief: as §1
[1] = tested on: Staphylococcus epidermidis; experiment: Antimicrobial activity against Staphylococcus epidermidis ATCC 12228 at 1 mg after 24 hrs by disk sensitivity assay; format: functional, organism-based; method in brief: as §1
Escherichia coli = experiment: Antimicrobial activity against Escherichia coli ATCC 25922 at 1 mg after 24 hrs by disk sensitivity assay; format: functional, organism-based; method in brief: as §1
Proteus vulgaris = experiment: Antimicrobial activity against Proteus vulgaris ATCC 6380 at 1 mg after 24 hrs by disk sensitivity assay; format: functional, organism-based; method in brief: as §1
Mus musculus [2] = experiment: Toxicity in mouse P388 cells allografted CD2F1 mouse assessed as body weight loss at 100 mg/kg, ip of total 9 doses starting 24 hrs post tumor inoculation measured on day 5 of inoculation relative to control; format: organism-based; parameters: dose 100 mg/kg, route intraperitoneal; details: in vivo
Method in brief: (§2)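 Male CD2F1 mice inoculated ip with 6×10^6 P388 leukemia cells. Compounds given ip as distilled water–Tween 80 suspension, nine daily doses starting 24 h after inoculation; six mice per dose group. Treated-minus-control body-weight change (T − C) and toxicity-day survivors recorded on day 5 (4 days after first dose).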

Mus musculus [3] = experiment: Toxicity in mouse P388 cells allografted CD2F1 mouse assessed as body weight loss at 50 mg/kg, ip of total 9 doses starting 24 hrs post tumor inoculation measured on day 5 of inoculation relative to control; format: organism-based; parameters: dose 50 mg/kg, route intraperitoneal; details: in vivo; method in brief: as §2
Mus musculus [4] = experiment: Toxicity in mouse P388 cells allografted CD2F1 mouse assessed as body weight loss at 25 mg/kg, ip of total 9 doses starting 24 hrs post tumor inoculation measured on day 5 of inoculation relative to control; format: organism-based; parameters: dose 25 mg/kg, route intraperitoneal; details: in vivo; method in brief: as §2
Mus musculus [5] = experiment: Toxicity in mouse P388 cells allografted CD2F1 mouse assessed as body weight loss at 12.5 mg/kg, ip of total 9 doses starting 24 hrs post tumor inoculation measured on day 5 of inoculation relative to control; format: organism-based; parameters: dose 12.5 mg/kg, route intraperitoneal; details: in vivo; method in brief: as §2
Mus musculus [6] = experiment: Toxicity in mouse P388 cells allografted CD2F1 mouse assessed as body weight loss at 6.25 mg/kg, ip of total 9 doses starting 24 hrs post tumor inoculation measured on day 5 of inoculation relative to control; format: organism-based; parameters: dose 6.25 mg/kg, route intraperitoneal; details: in vivo; method in brief: as §2
Mus musculus [7] = experiment: Toxicity in mouse P388 cells allografted CD2F1 mouse assessed as mouse survival at 25 mg/kg, ip of total 9 doses starting 24 hrs post tumor inoculation measured on day 5 of inoculation relative to control; format: organism-based; parameters: dose 25 mg/kg, route intraperitoneal; details: in vivo
Method in brief: (§3)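 Male CD2F1 mice bearing ip P388 leukemia (6×10^6 cells) were dosed ip with nine daily doses in distilled water–Tween 80 suspension, starting 24 h after inoculation. Survivors per group of 6 were counted on day 5, i.e. 4 days after the first dose. Body-weight change of treated minus control mice was also recorded.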

Mus musculus [8] = experiment: Toxicity in mouse P388 cells allografted CD2F1 mouse assessed as mouse survival at 12.5 mg/kg, ip of total 9 doses starting 24 hrs post tumor inoculation measured on day 5 of inoculation relative to control; format: organism-based; parameters: dose 12.5 mg/kg, route intraperitoneal; details: in vivo; method in brief: as §3
Mus musculus [9] = experiment: Toxicity in mouse P388 cells allografted CD2F1 mouse assessed as mouse survival at 6.25 mg/kg, ip of total 9 doses starting 24 hrs post tumor inoculation measured on day 5 of inoculation relative to control; format: organism-based; parameters: dose 6.25 mg/kg, route intraperitoneal; details: in vivo; method in brief: as §3
Enterobacter cloacae = experiment: Antimicrobial activity against Enterobacter cloacae ATCC 23355 at 1 mg after 24 hrs by disk sensitivity assay; format: functional, organism-based; method in brief: as §1
Klebsiella pneumoniae = experiment: Antimicrobial activity against Klebsiella pneumoniae ATCC 23357 at 1 mg after 24 hrs by disk sensitivity assay; format: functional, organism-based; method in brief: as §1
Staphylococcus aureus = experiment: Antimicrobial activity against Staphylococcus aureus ATCC 25923 at 1 mg after 24 hrs by disk sensitivity assay; format: functional, organism-based; method in brief: as §1
P388 [10] = experiment: Antitumor activity against mouse P388 cells allografted in CD2F1 mouse assessed as increase in mouse survival at 50 mg/kg, ip of total 9 doses starting 24 hrs post tumor inoculation measured on day 5 of inoculation relative to control; format: functional; details: route intraperitoneal
Method in brief: (§4)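 Male CD2F1 mice inoculated ip with 6×10^6 P388 leukemia cells. Dosing was ip as a suspension in distilled water–Tween 80, nine daily doses starting 24 h after inoculation. Activity was read as median survival time of treated vs control mice (% T/C); % T/C ≥ 120 was considered significant. Groups were 6 mice.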

P388 [11] = experiment: Antitumor activity against mouse P388 cells allografted in CD2F1 mouse assessed as increase in mouse survival at 25 mg/kg, ip of total 9 doses starting 24 hrs post tumor inoculation measured on day 5 of inoculation relative to control; format: functional; details: route intraperitoneal; method in brief: as §4
P388 [12] = experiment: Antitumor activity against mouse P388 cells allografted in CD2F1 mouse assessed as increase in mouse survival at 12.5 mg/kg, ip of total 9 doses starting 24 hrs post tumor inoculation measured on day 5 of inoculation relative to control; format: functional; details: route intraperitoneal; method in brief: as §4
P388 [13] = experiment: Antitumor activity against mouse P388 cells allografted in CD2F1 mouse assessed as increase in mouse survival at 6.25 mg/kg, ip of total 9 doses starting 24 hrs post tumor inoculation measured on day 5 of inoculation relative to control; format: functional; details: route intraperitoneal; method in brief: as §4
Mus musculus [14] = experiment: Toxicity in mouse P388 cells allografted CD2F1 mouse assessed as mouse survival at 50 mg/kg, ip of total 9 doses starting 24 hrs post tumor inoculation measured on day 5 of inoculation relative to control; format: organism-based; parameters: dose 50 mg/kg, route intraperitoneal; details: in vivo; method in brief: as §3
Mus musculus [15] = experiment: Toxicity in mouse P388 cells allografted CD2F1 mouse assessed as mouse survival at 100 mg/kg, ip of total 9 doses starting 24 hrs post tumor inoculation measured on day 5 of inoculation relative to control; format: organism-based; parameters: dose 100 mg/kg, route intraperitoneal; details: in vivo; method in brief: as §3
P388 [16] = experiment: Antitumor activity against mouse P388 cells allografted in CD2F1 mouse assessed as increase in mouse survival at 100 mg/kg, ip of total 9 doses starting 24 hrs post tumor inoculation measured on day 5 of inoculation relative to control; format: functional; details: route intraperitoneal; method in brief: as §4

Compound	Activity [1]	Activity (Mus musculus [2]) [g]	Activity (Mus musculus [3]) [g]	Activity (Mus musculus [4]) [g]	Activity (Mus musculus [5]) [g]	Activity (Mus musculus [6]) [g]	Activity (Mus musculus [7])	Activity (Mus musculus [8])	Activity (Mus musculus [9])	T/C (P388 [10]) [%]	T/C (P388 [11]) [%]	T/C (P388 [12]) [%]	T/C (P388 [13]) [%]	Activity (Mus musculus [14])	T/C (P388 [16]) [%]	further results
CNC(=O)OCc1c(COC(=O)NC)c(-c2ccc([N+](=O)[O-])cc2)n(C)c1C	inactive	4.4	6.6	5.5	4.1	2.9	Non-toxic	Non-toxic	Non-toxic	< 90	<90	169	153			Activity (Salmonella typhimurium): inactive; Activity (Serratia marcescens): inactive; Activity (Escherichia coli): inactive; Activity (Proteus vulgaris): inactive; Activity (Enterobacter cloacae): inactive; Activity (Klebsiella pneumoniae): inactive; Activity (Staphylococcus aureus): inactive
CNC(=O)OCc1c(COC(=O)NC)c(-c2ccc(Cl)c(Cl)c2)n(C)c1C	Active	5.9	3.2	2.4	1.7	1.7	Non-toxic	Non-toxic	Non-toxic	163	148	145	145	Non-toxic		
CNC(=O)OCc1c(COC(=O)NC)c(-c2ccc(C)cc2)n(C)c1C		1.8	4.5	3.4	3.2	1.4	Non-toxic	Non-toxic	Non-toxic		144	144	138			Activity (Mus musculus [15]): Toxic
CNC(=O)OCc1c(COC(=O)NC)c(-c2ccc(N)cc2)n(C)c1C		3.5	2.5	0.4	0.1	0.7		Non-toxic	Non-toxic	119	100	98	92	Non-toxic	135	
CNC(=O)OCc1c(COC(=O)NC)c(-c2ccccc2)n(C)c1C		6	4.6	3.9	3.3	2.5	Non-toxic	Non-toxic	Non-toxic	90	145	130	135	Non-toxic	<70	
